Reference: the EternaBench riboswitch data

Tested on: MS2 coat protein
Assay: apparent Kd, MS2 coat protein; higher = weaker binding; RNA-MaP array; FMN 200 µM where present
Procedure, shortened: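 Apparent Kd: the median of filtered binding-curve fits from single clusters. Designs were transcribed on Illumina sequencing-chip clusters by stalled E. coli RNA polymerase and titrated with SNAP-549-labelled MS2 coat protein from 0.7 or 1.5 nM, doubling to 3 µM, in 100 mM Tris-HCl pH 7.5, 80 mM KCl, 4 mM MgCl2, BSA, DTT, yeast tRNA and Tween-20. Each series ran without and then with constant ligand, and green signal was normalised to red-channel RNA signal and control-cluster median Fmax.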

[1] = designed as: OFF switch for flavin mononucleotide, no ligand
[2] = ligand present: flavin mononucleotide, designed as: OFF switch for flavin mononucleotide
[3] = designed as: ON switch for flavin mononucleotide, no ligand
[4] = ligand present: flavin mononucleotide, designed as: ON switch for flavin mononucleotide

Sequence | apparent Kd [1] | apparent Kd [2] | apparent Kd [3] | apparent Kd [4]
UUAGAACAUGAGGAUCACCCAUGUGAGGAUAUGCAAUACUAAUAUUAAGAUAAUUAUAGCAGAAGGCACGUAGU | 34.3 nM | 47.7 nM |  | 
UUAGGCUUCUAGAAGGCAGUCCAGCUGGAGGACUGAGGAUAUAGGCACCUAACAUGAGGAUCACCCAUGUUAGUGAUUCCUCAA | 38.7 nM | 73 nM |  | 
UUAUGAGAGCAGGAUAUCUUAUUUUUUUUUUAUGGAGAAGGGCUCACAUGAGGAUCACCCAUGUGGUCCUAGAU | 27.9 nM | 54.4 nM |  | 
UUAUGGCUAGGAUAUGCACGUGCAUGUUCAAGUCAAAGAAGACAUGAGGAUCACCCAUGUAGAAGGAGCGAUAA | 28.8 nM | 21.2 nM |  | 
UUAUUAUGUGUAGGAUAUGCAUAUUAUUAUUAUGCAGAAGGACAUGAGGAUCACCCAUGUAUAUUGUUAUUAUAUAUUAUAUAU | 11.5 nM | 16.7 nM |  | 
UUAUUUAGGUAGGAUAUCGAUACCAAUCCCUAUCGAGAAGGGUCUACAUGAGGAUCACCCAUGUUAGCAUGUUU | 20.1 nM | 21.1 nM |  | 
UUAUUUUGUCAAGGAUAUGUAUUAUUGAUUUGAAAACAUGAGGAUCACCCAUGUAUAUGGUGGGAACAGAAGGUGAAUGGUGAA | 194 nM | 215 nM |  | 
UUAUUUUUAUGAUUGAGGAUAGGGCAGGAUAUACAUGAGGAUCACCCAUGUAAAGCAAUAAGGAGGUAGAAGGGCCAACCUCAU | 24.3 nM | 20.1 nM |  | 
UUCAAGUUGCGAGGAUAUCGUGUUAACAUGAGGAUCACCCAUGUAAAGGUAUAUUAAAUUAUCUUCGAGAAGGCGCUUAAUGUA |  |  | 22.6 nM | 20.3 nM
UUCAAUCACAUAGGAUAUAGAAUAUUAUUUUUUUACAUGAGGAUCACCCAUGUUUUAUUGGGUUUCUAGAAGGAUGAGUUAUUA |  |  | 451 nM | 289 nM
UUCACGUAUAUAGGAUAUGCGGGCAAAUAACGCGCAGAAGGAUAUACAUGAGGAUCACCCAUGUAUUGAGACCUCAUACGCCGC | 7.47 nM | 9.38 nM |  | 
UUCACUCGAGUCAGGAUAUUAGUCCGCGAUAGUGUUAAGAAGGGACAUGAGGAUCACCCAUGUCACACAUGGAG | 28.2 nM | 23.2 nM |  | 
UUCAGCUCGUCAGGAUAUACGUCACUGCUUCGGCAGUGUGGUAAGAUCACAUGAGGAUCACCCAUGUAGAAGGGACGAGCUGAU | 11.9 nM | 274 nM |  | 
UUCAGCUCGUGAGGAUAUACAUGUGCUGGAAACAGCACUAAUAGAAUCACAUGAGGAUCACCCAUGUAGAAGGCACGAGCUGAG | 17.2 nM | 40.1 nM |  | 
UUCAGCUCGUGAGGAUAUACAUGUGCUGGAAACAGCAUUAUAUUUUUCACAUGAGGAUCACCCAUGUAGAAGGCACGAGCUGAG | 15.7 nM | 27.3 nM |  | 
UUCAGCUUGACAGGAUAUACAUGACUGCGAAAGCAGUCUAUCUUAAUAACAUGAGGAUCACCCAUGUAGAAGGGUCGAGCUGAA | 16.2 nM | 26.5 nM |  | 
UUCAGCUUGACAGGAUAUACAUGUCAGCGAAAGCUGACUAUCUUAAUAACAUGAGGAUCACCCAUGUAGAAGGGUCGAGCUGAA | 16.4 nM | 25.6 nM |  | 
UUCAUCAAUGAAGGAUAUCUAUGUCCAACAUGAGGAUCACCCAUGUUGAGGAUCACCUAUGUGUAGGAGAAGGUCAAUAUAACU |  |  | 8.56 nM | 8.54 nM
UUCAUGUGAGGAUAUAGUACUCUUUCUAUUAUUUUUGAGUAUUAGAAGGCACAUGAGGAUCACCCAUGUAGUAC | 89.7 nM | 18.8 nM |  | 
UUCAUGUGAGGAUAUCAGUAGUAAAAAAAUAAAAUUACUACUGAGAAGGCACAUGAGGAUCACCCAUGUGUCUC | 22.1 nM | 26.6 nM |  | 
UUCCGGCAUGUAGGAUAUGGAUCCGAUUAGGAUUUAGAAGGACAUGAGGAUCACCCAUGUGCAUUUAAUUAGUCAUUACCGUUU | 41.6 nM | 86.5 nM |  | 
UUCCUCAUAACAUGAGGAUCACCCAUGUAUUAUUUGAUAACUGAGGAUAUACUUUUAAUGUUUAUGUAGAAGGCAGAUACAGUU | 89.4 nM | 138 nM |  | 
UUCGUGCAGCGUUGCUGUACGCGUACAUGAGGAUCACCCAUGUAGGAUAUGGUACGCUUUGCGUGCUAGAAGGAUAUGGAGAGG | 15.2 nM | 18.9 nM |  | 
UUCGUGCAGCUUUGCUGUACGCGUACAUGAGGAUCACCCAUGUAGGAUAUGGUAGGCUUUGCUUACUAGAAGGAUAGUGUGAUU | 118 nM | 81.8 nM |  | 
UUCGUGCAGCUUUGCUGUAUGCGUACAUGAGGAUCACCCAUGUAGGAUAUGGUAGGCUUUGCUUACUAGAAGGAUAGUGUGAUC | 97 nM | 40.3 nM |  | 
UUGAAGAAUUAAGGAUAUUGAAUACAUAUGUUAAACAUGAGGAUCACCCAUGUGGGUUGCGGUAUCGAGAAGGUAAAUUACUAG |  |  | 83 nM | 78.7 nM
UUGAAUCGAAACAUGAGGAUCACCCAUGUGUCGUAAUUGACAUAGGAUAUGUAUAUACUUUUAUAAUAGAAGGAUGACGAUACU |  |  | 9.09 nM | 7.94 nM

Sequence | apparent Kd [1] | apparent Kd [2] | apparent Kd [3] | apparent Kd [4]
UUGAUAAGGAGAGGAUAUGGACAUGAGGAUCACCCAUGUACAUGGGAAUAUUUACUGAAUUUUUACUAGAAGGCUUACAUAUUU | 15.8 nM | 12.4 nM |  | 
UUGAUAAGGAGAGGAUAUUGACAUGAGGAUCACCCAUGUACAUGGGAGUGUUUACUGAAUUCUUACGAGAAGGCUUACAUAUUU | 245 nM | 166 nM |  | 
UUGAUGUCAUCAGGAUAUAGUAUUUAAGACAUAUCUUCUUUCAAACAUGAGGAUCACCCAUGUCGCUAGAAGGGAUGAUUGAUU | 17.3 nM | 15.3 nM |  | 
UUGAUGUCAUCAGGAUAUAGUAUUUAAGACAUAUCUUCUUUCUUACAUGAGGAUCACCCAUGUCGCUAGAAGGGAUGAAUGAUU | 18.7 nM | 15.4 nM |  | 
UUGAUUCAUUCCUCCAUAAACAUGAGGAUCACCCAUGUAAGUGAGGAUAUAGUUGGAGUAGUAUACUAGAAGGCACUUAGAUAU | 12.3 nM | 9.75 nM |  | 
UUGCAGUGCGGGUAGGAUAUGUAGGGUGGUACAUGAGGAUCACCCAUGUGUCCACCCUUCUUCCGGCAGAAGGGCCUGUCACUGC |  |  | 15.2 nM | 13.5 nM
UUGCCUCAGAACAUGAGGAUCACCCAUGUGCUGCGGGCAACGUAGGAUAUGAUGGUACGCUACCAUCAGAAGGAUGAUGGUACC |  |  | 5.51 nM | 4.99 nM
UUGCUCGUGUGAGGAUAUGCCGCCGUUUCGGCUGCAGAAGGUACUCUUGUACAUGAGGAUCACCCAUGUCUCUGUUGUUUCGUG |  |  | 49 nM | 43.6 nM
UUGCUGCGGAAGUUCGGCUCUCGCGAGGAUAUACCUACAGGGCCACAUGAGGAUCACCCAUGUACGUAGAAGGCGCGACAGAAA | 15.8 nM | 48 nM |  | 
UUGGACCUCGUAGGAUAUGUAGGAUAUUCCUACAUGAGGAUCACCCAUGUUGACAUGGAAGAAGGACAGAAGGACGAUGUCCAU |  |  | 311 nM | 5.32 nM
UUGGACGUCGUAGCAUAUGUAGGAUAUUCCUACAUGAGGAUCACCCAUGUUGACAUGGAAGAAGGACAGAAGGACGAUGUCCAU |  |  | 146 nM | 5.47 nM
UUGGACGUCGUAGGAUAUGUAGGAUAUUCCUACAUGAGGAUCACCCAUGUUGACAUGGAAGAAGAACAGAAGGACGAUGUCCAU |  |  | 212 nM | 6.04 nM
UUGGACGUCGUAGGAUAUGUAGGAUAUUCCUACAUGAGGAUCACCCAUGUUGACAUGGAAGAAGGAAAGAAGGACGAUGUCCAU |  |  | 496 nM | 303 nM
UUGGACGUCGUAGGAUAUGUAGGAUAUUCCUACAUGAGGAUCACCCAUGUUGACAUGGAAGAAGGACAGAAGGUCGAUGUCCAU |  |  | 602 nM | 9.86 nM
UUGGACGUCGUAGGAUAUGUAGGAUAUUCCUACAUGAGGAUCACCCAUGUUGACAUGGAAGAAGGACAGAGGGACGAUGUCCAU |  |  | 454 nM | 11.6 nM
UUGGACGUCGUAGGAUAUGUAGGAUAUUCCUACAUGAGGAUCACCCAUGUUGACAUGGAAGAAGGACAGCAGGACGAUGUCCAU |  |  | 690 nM | 12.9 nM
UUGGACGUCGUAGGAUAUGUAGGAUAUUCCUACAUGAGGAUCACCCAUGUUGGCAUGGAAGAAGGACAGAAGGACGAUGUCCAU |  |  | 158 nM | 4.94 nM
UUGGACGUCGUAGUAUAUGUAGGAUAUUCCUACAUGAGGAUCACCCAUGUUGACAUGGAAGAAGGACAGAAGGACGAUGUCCAU |  |  | 144 nM | 6.12 nM
UUGGAGAUAGGAUAUACGAGGAGAGUAGAGGGAAGGUGAUGACAUGAGGAUCACCCAUGUAGAAGGAUCAGGAG | 155 nM | 100 nM |  | 
UUGGAGUACGUAGGAUAUGUAGGAUAUUCCUACAUGAGGAUCACCCAUGUAUGCAUGGAAGAAGGACAGAAGGACGUGCUCCAU |  |  | 219 nM | 16 nM
UUGGAGUACGUAGGAUAUGUAGGAUAUUCCUACAUGAGGAUCACCCAUGUUAGCAUGGAAGAAGGACAGAAGGACGUGCUCCAU |  |  | 1120 nM | 15.1 nM
UUGGCUAAACCUCAGAGUACCACAUGAGGAUCACCCAUGUGGAGAAGGGACUUUGUACCGUUGAGUCAGGAUAUUCAUUGGGUA | 5.17 nM | 7.35 nM |  | 
UUGGGUCGGGAGGAUAUUCGGGCUCAUGGGCUUGGAGAAGGCUCGACAUGAGGAUCACCCAUGUAAGUGUACUU | 153 nM | 542 nM |  | 
UUGGGUUUGGGAGGAUAUGGGUAAAAUAAAGUACUAGAAGGCUUAAAUUAUUUUAUAGUUGUAUUACAUGAGGAUCACCCAUGU |  |  | 13.6 nM | 10.4 nM
UUGGUAUUCGUAGGAUAUCUGUCGCCACCGUGUGGAGAAGGACGAACAUGAGGAUCACCCAUGUAUCAUGGUGUGGGCUUUGUU | 504 nM | 470 nM |  | 
UUGGUUGUCGUAGGAUAUGUAGGAUAUUCCUACAUGAGGAUCACCCAUGUUCGCAUGGAAGAAGGACGGAAGGACGAUGACCAA |  |  | 233 nM | 153 nM
UUGUAAACUAUCCGUACAUGAGGAUCACCCAUGUGCAAGAGCAGAAGGACGUGGCACUCGAGUACGUAGGAUAUGCAUGGAUGG |  |  | 27.1 nM | 9.59 nM
